The list is not random: actives were taken first. Their share in the collection is about 1.3%.
Tn7 DDE FP = inhibitors of Tn7 peptide binding to fibrin DD(E), primary screen, biochemical, fluorescence polarization, human fibrin, Tn7 probe | Fibrinogen beta chain (Homo sapiens), P02675 | FP displacement of FITC-Tn7 peptide from fibrin DD(E); 0% = median of compound wells per plate | inhibition, % at 8.3 µM | 370,000 tested, 0.13% active;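 active means inhibition above the mean of compounds falling within the control limits plus 3 SD of them, cut at about 14% in these data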;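 further: 0% = plate median of compound wells and 100% = 10 µM Aha-Tn7 peptide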
Target sequence (P02675 whole entry, looked up): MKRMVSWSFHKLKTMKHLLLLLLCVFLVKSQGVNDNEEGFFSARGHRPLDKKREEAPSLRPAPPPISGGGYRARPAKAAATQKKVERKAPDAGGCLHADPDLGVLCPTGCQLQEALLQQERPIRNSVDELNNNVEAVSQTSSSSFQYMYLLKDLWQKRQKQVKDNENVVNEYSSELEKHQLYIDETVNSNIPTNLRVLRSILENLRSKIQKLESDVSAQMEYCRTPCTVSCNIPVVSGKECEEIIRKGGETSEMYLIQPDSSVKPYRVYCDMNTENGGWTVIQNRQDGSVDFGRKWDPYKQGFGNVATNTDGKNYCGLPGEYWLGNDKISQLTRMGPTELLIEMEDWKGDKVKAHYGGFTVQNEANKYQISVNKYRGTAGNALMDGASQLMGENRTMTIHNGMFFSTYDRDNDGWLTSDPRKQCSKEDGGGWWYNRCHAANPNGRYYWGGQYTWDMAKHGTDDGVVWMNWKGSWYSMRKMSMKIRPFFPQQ
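Measure: % inhibition scaled between sample-field median and high-control FP; Test system: human fibrin DD(E); Quantity: 2 µM final DD(E) protein; Doses: one dose, 8.3 µM nominal; Schedule: compound with protein 10 min, then 3 h after probe, room temperature; Detection: fluorescence polarization; Medium: Tris buffer with calcium and detergent, pH 7.8.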
CRFR2-BP ag = agonists of CRF-BP/CRF-R2 complex, primary screen, cell-based, HEK293, calcium dye fluorescence, uHTS. CRF-binding protein / CRF receptor 2 complex (human). calcium dye fluorescence (FLIPR); percent of saturating CRF peptide response. activation, % at 13.2 µM. 350,000 tested, 0.46% active. AID 588473, 2011;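 active means activation of at least 50%, plus an integration ratio under a set limit after plate pattern correction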;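 further: plate controls were neutral control wells without compound for no effect and CRF at EC100 for full effect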
CRFR2-BP antag = antagonists of CRF-BP/CRF-R2 complex, primary screen, cell-based, HEK293, calcium dye fluorescence, uHTS; CRF-induced calcium fluorescence; inhibition, % at 11.8 µM; 350,000 tested, 0.59% active; AID 588475, 2011;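 active means inhibition of the ligand-induced calcium signal above about 50% at the single tested concentration, limit read from the data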
Tn6 DDE FP = inhibitors of Tn6 peptide binding to fibrin DD(E), primary screen, biochemical, fluorescence polarization, human fibrin, Tn6 probe; Fibrinogen beta chain (Homo sapiens), P02675; Fibrin DD(E) TRITC-Tn6 fluorescence polarization displacement; AID 720509, 2013; inhibition, % at 8.3 µM; 370,000 tested, 0.21% active;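 active means inhibition above a per-campaign cutoff: mean of compounds within control limits plus 3 SD, cut at about 15% in these data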;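 further: 0% = median of all compound wells on the plate and 100% = blocking peptide control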
* hit, by the source's call; x = no result shown.

SMILES	Tn7 DDE FP	CRFR2-BP ag	CRFR2-BP antag	Tn6 DDE FP
COCCCn1cc(CN2CC=CS2(=O)=O)nn1	-1	x	x	-6
CCOC(=O)c1cnc(-c2ccccc2)nc1N1CC(C)OC(C)C1 (stereo not given)	-1	1	-3	1
COc1cc(/C=C2/S/C(=N/S(=O)(=O)c3ccccc3)NC2=O)c([N+](=O)[O-])cc1OC	2	2	29	-3
N/C(=N\OC(=O)COc1ccc(Br)cc1)c1ccncc1	-4	-5	59*	-7
Cc1ccc(OCC(=O)N2CCN(c3nnc(-c4ccc(C)cc4)c4ccccc34)CC2)cc1	2	-1	68*	-4
O=c1c2cc(Cl)ccc2nc(-c2ccc([N+](=O)[O-])cc2)n1O	-4	44	7	5
O=C(Nc1cc(S(=O)(=O)N2CCCCC2)ccc1O)c1ccccc1NS(=O)(=O)c1ccc(F)c(F)c1	-9	111*	81*	-7
O=S1(=O)c2c(cccc2N2CC[C@H](O)C2)OCCCN1C1CC1	3	x	x	0
Cc1cc2nc(-c3ccc(SCC(=O)Nc4ccc(S(=O)(=O)N5CCCC5)cc4)nc3)[nH]c2cc1C	9	6	30	0
COc1cc([N+](=O)[O-])ccc1-c1ccc(/C=N/NC(=O)OC(C)(C)C)o1	3	57*	-29	-4
COC(=O)C1C(=O)NC(SC)=C(C#N)C1c1ccccc1 (stereo not given)	-1	0	-8	-4
C=CCN1C(=O)[C@@H](CC(=O)N2CCSCC2)[C@]2(C(=O)OC)CCCCC=C12	4	x	x	-4
CCc1ccccc1NC(=O)C1CCC(=O)N(c2ccc(OC)cc2)C1c1ccc(OC)cc1 (stereo not given)	-1	x	x	-1
O=C(Nc1ncc(S(=O)(=O)c2ccc([N+](=O)[O-])cc2)s1)c1cccc2ccccc12	-2	112*	-70	-7
CN(C)c1cccc(/C=C2\CC3(OC(=O)c4cccc(F)c4)CCCN2C3)c1 (stereo not given)	-3	x	x	-5
Cc1ccc(N=C2NC(=O)/C(=C/c3cn(C)c4ccccc34)S2)cc1C	-4	64*	-55	-9
CCCCn1c(=NC(=O)c2cccnc2)c(C#N)cc2c(=O)n3cccc(C)c3nc21	2	89*	-9	-5
COc1ccc(S(=O)(=O)Nc2nc3ccccc3nc2NCc2ccc3c(c2)OCO3)cc1	-5	-1	57*	0
O=C(CCc1ccccc1-c1ccccc1CCNC(=O)c1ccc(F)c(F)c1)NCc1ccccc1	0	x	x	2
COc1ccc(/C=N/OCC(=O)N=Nc2c(O)[nH]c3ccc(Br)cc23)cc1	3	-2	55*	-9
CC(=O)O[C@@H]1CCC[C@@]2(C(=O)N(Cc3ccccc3)c3ccc(-c4c(C)noc4C)cc32)[C@H]1NC(=O)CCc1ccccc1	-2	x	x	-1
COc1ccc2c3c(cccc13)C(=O)CC2	21*	139*	-95	36*
COC(=O)C[C@H]1CC[C@@H]2[C@@H](COc3ccc(NC(=O)C4CCCCC4)cc3C(=O)N2C)O1	-2	x	x	-8
CC(C)Cn1cc(C(=O)N2CCOCC2)c2c3ccccc3n(C)c2c1=O	2	2	-2	1
COc1cc2c(cc1NC(=O)CSc1nnc(-c3cccnc3)n1-c1ccc(Br)cc1)oc1ccccc12	-3	x	x	7
SMILES	Tn7 DDE FP	CRFR2-BP ag	CRFR2-BP antag	Tn6 DDE FP
COc1ccc(C(=O)/C(C#N)=N/Nc2ccccc2[N+](=O)[O-])cc1	0	23	61*	-5
C[C@H](O)[C@@H]1CN2CCc3ccc(-c4ccc5c(c4)OCO5)cc3[C@@H]2C[C@@H]1N(C)CC1CCCCC1	5	x	x	1
Cc1cc(C(=O)N/N=C/c2ccco2)c2ccccc2n1	1	-2	-8	2
Cc1cc(S(=O)(=O)Nc2ccc(C(=O)NCC(C)(C)N3CCOCC3)cc2)ccc1F	-1	0	54*	3
Cc1nn(-c2ccccc2)c(C)c1/C=N/NC(=O)c1[nH][nH]c(=O)c1C	5	x	x	6
COc1cccc(NC(=O)n2ccc3ccc(-c4ccc5ccn(C(=O)Nc6cccc(OC)c6)c5c4)cc32)c1	1	x	x	2
CCOC(=O)N1CCN(C(=O)C[C@H]2C(=O)N(Cc3ccc(OC)cc3)C3=CCCC[C@@]32C(=O)OCC)CC1	-7	x	x	-1
CC(C)(C)c1ccc(C(=O)CS(=O)(=O)c2ccccc2)cc1	2	4	77*	8
CCOC(=O)/C=c1/s/c(=C/c2ccc3cc(OC)ccc3c2)c(=O)n1CC(=O)NCC1CCCO1 (stereo not given)	-1	79*	-45	-10
CCN1CCN(Cc2c(O)ccc3c(=O)c(-c4ccccc4OC)coc23)CC1	-3	1	-6	5
CCCCCCCCN1CCS(=O)(=O)N(Cc2ccc(F)cc2)C(C(=O)OC)C1 (stereo not given)	-2	x	x	2
CCOC(=O)C1=C(COC(=O)c2ccccc2OC(F)F)NC(=O)NC1C (stereo not given)	-4	-1	-9	4
CCCCNC(=O)C[C@H]1C[C@@]2(C(=O)OC)C(=C[C@H](COCc3ccccc3)O[C@@H]2C)N(Cc2ccc3c(c2)OCO3)C1=O	3	x	x	2
COC(=O)C1=CN(Cc2ccc(OC)c(OC)c2)C=C(C(=O)OC)C1c1cccc(OC)c1OC	-2	-3	34	2
O=C(NCCc1ccccc1)c1c[nH]c2ccccc2c1=O	-4	73*	17	2
COc1cc(OC)cc(C(=O)NCC(=O)OCc2cc(=O)oc3cc(OC)ccc23)c1	0	-1	105*	-3
COc1ccc(CN2C(=O)COc3ccccc3C2c2nnnn2C2CCCCC2)cc1 (stereo not given)	7	x	x	0
CN1/C(=C\C=C(/C#N)C(=O)Nc2ccc(Cl)cc2)C(C)(C)c2ccccc21	-5	141*	-193	-1
CC1(C)C[C@H]2C3=CCC4[C@@]5(C)CC[C@H](O[C@@H]6O[C@H](C(=O)O)[C@@H](O)[C@H](O)[C@H]6O)[C@@](C)(CO)C5CC[C@@]4(C)[C@]3(C)C[C@H](O)[C@@]2(CO)[C@@H](O)[C@@H]1O (stereo not given in full)	-7	-1	-1	-5
COc1cccc(CNC(=O)CN2CCCc3ccccc32)c1OC	4	x	x	11
O=C(NCCO)c1nc(C(=O)c2ccc(Cl)cc2)c2ccccc2n1	-6	-4	71*	4
CCN(CC)c1ccc(/C=C(/C#N)C(=O)NCc2ccccc2)o1	-38	141*	-157	9
O=C(NC1CCCCN(Cc2cccc(Cl)c2)C1=O)c1c(F)cccc1F (stereo not given)	1	x	x	5
COc1ccc(NC(=O)CN2CCCC2c2cccs2)cc1S(=O)(=O)N1CCCCC1 (stereo not given)	3	-1	64*	5
Cc1cc(C)cc(NC(=O)C2CCCN(c3nc(C)cc(C)n3)C2)c1 (stereo not given)	-5	-1	15	-8
Cc1ccc(-c2cc(C(=O)NN=C/C=C/c3ccco3)[nH]n2)cc1C	-1	x	x	-5
Cc1ccc(N2C(=O)c3cccc4c(N5CCN(C)CC5)ccc(c34)C2=O)c2cccnc12	x	89*	-73	x
C=CCOC(=O)C(C#N)c1nc2ccccc2nc1N1CCN(c2ccccc2OCC)CC1 (stereo not given)	-7	2	53*	6

Bioassay records deposited in PubChem by several laboratories.
